One assay relates to MDA-MB-231. Nature of the assay: Antiproliferative activity against human MDA-MB-231 cells after 72 hrs by MTT assay. It is filed as functional, cell-based. The following applies: MDA-MB-231, 72 h. In short, it runs like this:
(§1)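 RPMI-1640 with 10% fetal calf serum, 37 °C, 5% CO₂, 95% humidity. Cells seeded at 5.0 × 10³/well and grown 24 h, then exposed 72 h to a range of compound concentrations. MTT (5 mg/ml solution) added for a further 4 h at 37 °C. Formazan crystals dissolved and absorbance read at 570 nm. Each compound tested three times per cell line. IC50 reported as mean ± SD of three independent experiments.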

Assay [1] addresses T1, RAF proto-oncogene serine/threonine-protein kinase (Homo sapiens, UniProt P04049). As to the kind of experiment: Inhibition of C-Raf kinase-mediated phosphorylation of Mek using [33P]gammaATP after 20 mins by scintillation counting. In short, it runs like this: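 The reaction was started with [γ-³³P]ATP (about 500 cpm/pmol) and run 20 min at 30 °C. It was then spotted onto a phosphocellulose mat, washed in 1% phosphoric acid, and counted by scintillation.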

A further assay has as its system BGC-823. Nature of the assay: Antiproliferative activity against human BGC823 cells after 72 hrs by MTT assay. It is filed as functional, cell-based. Conditions: BGC-823, 72 h. In short, it runs like this:
as §1

The test system of the next assay is SMMC-7721. Nature of the assay: Antiproliferative activity against human SMMC7721 cells after 72 hrs by MTT assay. The format is functional, cell-based. The following applies: SMMC-7721, 72 h. The gist of the method:
as §1

For assay [2], the target named is Focal adhesion kinase 1 (Homo sapiens) (UniProt Q05397). Nature of the assay: Inhibition of PTK2 at 10 uM.
Sequence of Focal adhesion kinase 1 (Homo sapiens) (Q05397 2-1052 limits assumed): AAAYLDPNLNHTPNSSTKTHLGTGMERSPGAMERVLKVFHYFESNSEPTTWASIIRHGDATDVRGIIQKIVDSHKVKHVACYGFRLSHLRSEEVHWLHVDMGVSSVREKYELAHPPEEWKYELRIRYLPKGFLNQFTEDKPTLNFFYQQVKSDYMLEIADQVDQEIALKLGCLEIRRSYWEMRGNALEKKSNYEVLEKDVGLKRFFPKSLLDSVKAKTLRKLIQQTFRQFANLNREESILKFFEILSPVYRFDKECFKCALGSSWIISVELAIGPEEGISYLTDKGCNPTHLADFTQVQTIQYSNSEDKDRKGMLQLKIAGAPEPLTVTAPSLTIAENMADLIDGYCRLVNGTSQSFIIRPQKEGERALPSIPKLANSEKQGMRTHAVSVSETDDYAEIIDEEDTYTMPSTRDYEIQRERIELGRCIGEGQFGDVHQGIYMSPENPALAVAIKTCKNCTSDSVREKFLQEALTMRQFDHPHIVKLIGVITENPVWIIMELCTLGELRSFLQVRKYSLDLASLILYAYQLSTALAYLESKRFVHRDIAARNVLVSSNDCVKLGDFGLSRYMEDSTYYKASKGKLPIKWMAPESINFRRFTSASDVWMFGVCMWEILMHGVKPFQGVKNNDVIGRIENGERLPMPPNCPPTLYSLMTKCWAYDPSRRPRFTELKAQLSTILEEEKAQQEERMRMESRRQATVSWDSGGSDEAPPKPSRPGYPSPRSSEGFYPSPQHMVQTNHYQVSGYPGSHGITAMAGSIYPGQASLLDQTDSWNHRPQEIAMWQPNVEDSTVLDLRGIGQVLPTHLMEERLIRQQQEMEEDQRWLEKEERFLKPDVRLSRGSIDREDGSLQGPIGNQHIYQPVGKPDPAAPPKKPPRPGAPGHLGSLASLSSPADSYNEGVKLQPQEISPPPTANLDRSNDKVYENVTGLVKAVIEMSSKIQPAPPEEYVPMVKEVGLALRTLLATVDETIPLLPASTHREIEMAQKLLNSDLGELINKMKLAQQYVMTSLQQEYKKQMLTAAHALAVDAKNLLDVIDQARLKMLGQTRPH
Assay [3] has as its target Tyrosine-protein kinase JAK2 (Homo sapiens) (UniProt O60674). Nature of the assay: Inhibition of JAK2 at 10 uM.
In assay [4] the target is Tyrosine-protein kinase SYK (Homo sapiens) (UniProt P43405). As to the kind of experiment: Inhibition of SYK at 10 uM.
The target in assay [5] is Vascular endothelial growth factor receptor 2 (Homo sapiens) (UniProt P35968). Nature of the assay: Inhibition of VEGFR2 at 10 uM.
Sequence of Vascular endothelial growth factor receptor 2 (Homo sapiens) (P35968 whole entry): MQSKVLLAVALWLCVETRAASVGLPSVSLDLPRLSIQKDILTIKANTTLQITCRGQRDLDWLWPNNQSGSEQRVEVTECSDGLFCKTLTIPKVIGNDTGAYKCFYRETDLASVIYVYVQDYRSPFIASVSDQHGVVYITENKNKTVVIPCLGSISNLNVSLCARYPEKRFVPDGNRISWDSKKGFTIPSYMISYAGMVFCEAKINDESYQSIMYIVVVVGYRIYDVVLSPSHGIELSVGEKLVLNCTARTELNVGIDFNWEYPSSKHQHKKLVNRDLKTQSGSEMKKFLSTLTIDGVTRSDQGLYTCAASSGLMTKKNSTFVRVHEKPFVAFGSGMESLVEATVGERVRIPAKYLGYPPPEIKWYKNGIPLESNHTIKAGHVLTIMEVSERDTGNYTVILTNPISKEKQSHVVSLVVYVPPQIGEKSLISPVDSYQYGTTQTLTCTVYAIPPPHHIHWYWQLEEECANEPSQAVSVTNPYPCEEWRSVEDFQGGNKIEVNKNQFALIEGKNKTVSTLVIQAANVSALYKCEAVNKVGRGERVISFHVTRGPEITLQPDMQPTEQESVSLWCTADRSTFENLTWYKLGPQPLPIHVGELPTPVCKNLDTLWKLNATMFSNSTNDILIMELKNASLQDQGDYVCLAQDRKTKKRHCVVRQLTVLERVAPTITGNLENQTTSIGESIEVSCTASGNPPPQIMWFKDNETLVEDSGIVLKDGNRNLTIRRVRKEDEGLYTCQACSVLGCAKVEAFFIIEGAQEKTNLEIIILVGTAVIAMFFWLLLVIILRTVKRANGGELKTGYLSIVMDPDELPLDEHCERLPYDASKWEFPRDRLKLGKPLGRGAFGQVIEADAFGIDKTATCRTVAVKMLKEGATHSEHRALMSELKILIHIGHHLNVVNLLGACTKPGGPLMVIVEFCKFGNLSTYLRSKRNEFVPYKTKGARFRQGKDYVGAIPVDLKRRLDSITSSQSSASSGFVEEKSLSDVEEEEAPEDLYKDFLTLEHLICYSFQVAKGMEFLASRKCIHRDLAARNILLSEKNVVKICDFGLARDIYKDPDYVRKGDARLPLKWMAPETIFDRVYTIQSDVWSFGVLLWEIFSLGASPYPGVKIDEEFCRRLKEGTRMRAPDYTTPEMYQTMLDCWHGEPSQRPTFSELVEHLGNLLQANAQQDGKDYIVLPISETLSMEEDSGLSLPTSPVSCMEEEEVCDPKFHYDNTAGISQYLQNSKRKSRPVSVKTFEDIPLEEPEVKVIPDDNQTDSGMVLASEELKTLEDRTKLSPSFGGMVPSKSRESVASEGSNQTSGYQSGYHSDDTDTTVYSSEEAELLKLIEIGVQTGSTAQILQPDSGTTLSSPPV
Assay [6] concerns the target Tyrosine-protein kinase Fyn (Homo sapiens) (UniProt P06241). As to the kind of experiment: Inhibition of FYN at 10 uM.
Assay [7] has as its target Hepatocyte growth factor receptor (Homo sapiens) (UniProt P08581). Nature of the assay: Inhibition of c-MET at 10 uM.
Assay [8] deals with Inhibitor of nuclear factor kappa-B kinase subunit beta (Homo sapiens) (UniProt O14920). Nature of the assay: Inhibition of IKKbeta at 10 uM.
The target of assay [9] is Angiopoietin-1 receptor (Homo sapiens) (UniProt Q02763). Nature of the assay: Inhibition of TIE2 at 10 uM.
Assay [10] concerns the target Cyclin-dependent kinase 2 (Homo sapiens) (UniProt P24941). As to the kind of experiment: Inhibition of CDK2 at 10 uM.
Assay [11] concerns the target Platelet-derived growth factor receptor alpha (Homo sapiens) (UniProt P16234). Nature of the assay: Inhibition of PDGFRalpha at 10 uM.
A short description of assay [12]: Inhibition of Abl at 10 uM.
Assay [13] has as its target Fibroblast growth factor receptor 1 (Homo sapiens) (UniProt P11362). As to the kind of experiment: Inhibition of FGFR1 at 10 uM.
Assay [14] deals with T1, RAF proto-oncogene serine/threonine-protein kinase. As to the kind of experiment: Inhibition of c-Raf at 10 uM.
Assay [15] is described as follows: Inhibition of PKA at 10 uM.
The target in assay [16] is Mast/stem cell growth factor receptor Kit (Homo sapiens) (UniProt P10721). As to the kind of experiment: Inhibition of c-KIT at 10 uM.
For assay [17], the target named is Serine/threonine-protein kinase PLK1 (Homo sapiens) (UniProt P53350). As to the kind of experiment: Inhibition of PLK1 at 10 uM.
The target in assay [18] is Macrophage colony-stimulating factor 1 receptor (Homo sapiens) (UniProt P07333). Nature of the assay: Inhibition of FMS at 10 uM.
The target of assay [19] is Receptor-type tyrosine-protein kinase FLT3 (Homo sapiens) (UniProt P36888). As to the kind of experiment: Inhibition of FLT3 at 10 uM.
The target of assay [20] is Vascular endothelial growth factor receptor 2 (Homo sapiens) (UniProt P35968). Nature of the assay: Inhibition of KDR at 10 uM.
Assay [21] concerns the target RAC-alpha serine/threonine-protein kinase (Homo sapiens) (UniProt P31749). As to the kind of experiment: Inhibition of AKT1 at 10 uM.

T1 sequence (P04049 whole entry): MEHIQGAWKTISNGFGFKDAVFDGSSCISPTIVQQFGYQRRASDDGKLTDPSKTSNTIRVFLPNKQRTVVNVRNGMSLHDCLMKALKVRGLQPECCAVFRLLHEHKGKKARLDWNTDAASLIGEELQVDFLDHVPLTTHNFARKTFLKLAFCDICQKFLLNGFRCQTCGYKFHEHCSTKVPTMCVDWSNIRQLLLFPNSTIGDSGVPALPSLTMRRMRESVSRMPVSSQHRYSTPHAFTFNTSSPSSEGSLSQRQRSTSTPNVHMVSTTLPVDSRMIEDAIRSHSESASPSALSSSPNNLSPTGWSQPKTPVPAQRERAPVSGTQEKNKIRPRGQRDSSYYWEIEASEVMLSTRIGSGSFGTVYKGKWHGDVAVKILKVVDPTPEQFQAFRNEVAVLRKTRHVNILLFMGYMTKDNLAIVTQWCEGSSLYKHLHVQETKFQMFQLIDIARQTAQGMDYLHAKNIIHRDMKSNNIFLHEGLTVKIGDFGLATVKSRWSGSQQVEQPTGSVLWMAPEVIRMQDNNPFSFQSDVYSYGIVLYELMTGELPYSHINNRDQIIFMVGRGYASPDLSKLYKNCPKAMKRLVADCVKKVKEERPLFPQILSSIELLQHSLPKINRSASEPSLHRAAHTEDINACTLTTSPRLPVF
Sequence of Tyrosine-protein kinase Fyn (Homo sapiens) (P06241 2-537 limits assumed): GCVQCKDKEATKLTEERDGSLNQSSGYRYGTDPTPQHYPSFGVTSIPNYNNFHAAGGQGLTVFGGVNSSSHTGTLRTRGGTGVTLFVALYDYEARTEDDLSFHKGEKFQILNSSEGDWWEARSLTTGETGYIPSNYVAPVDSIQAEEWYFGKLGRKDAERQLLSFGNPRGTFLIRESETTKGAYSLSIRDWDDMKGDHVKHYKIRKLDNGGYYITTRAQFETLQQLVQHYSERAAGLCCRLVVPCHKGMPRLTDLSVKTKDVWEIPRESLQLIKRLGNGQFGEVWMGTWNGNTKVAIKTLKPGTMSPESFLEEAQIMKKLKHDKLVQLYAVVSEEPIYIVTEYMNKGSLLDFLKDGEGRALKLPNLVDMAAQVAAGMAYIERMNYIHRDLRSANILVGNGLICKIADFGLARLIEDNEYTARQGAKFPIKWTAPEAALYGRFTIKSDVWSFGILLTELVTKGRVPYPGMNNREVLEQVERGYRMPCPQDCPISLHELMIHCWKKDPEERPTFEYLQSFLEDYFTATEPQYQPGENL
Sequence of Tyrosine-protein kinase JAK2 (Homo sapiens) (O60674 whole entry): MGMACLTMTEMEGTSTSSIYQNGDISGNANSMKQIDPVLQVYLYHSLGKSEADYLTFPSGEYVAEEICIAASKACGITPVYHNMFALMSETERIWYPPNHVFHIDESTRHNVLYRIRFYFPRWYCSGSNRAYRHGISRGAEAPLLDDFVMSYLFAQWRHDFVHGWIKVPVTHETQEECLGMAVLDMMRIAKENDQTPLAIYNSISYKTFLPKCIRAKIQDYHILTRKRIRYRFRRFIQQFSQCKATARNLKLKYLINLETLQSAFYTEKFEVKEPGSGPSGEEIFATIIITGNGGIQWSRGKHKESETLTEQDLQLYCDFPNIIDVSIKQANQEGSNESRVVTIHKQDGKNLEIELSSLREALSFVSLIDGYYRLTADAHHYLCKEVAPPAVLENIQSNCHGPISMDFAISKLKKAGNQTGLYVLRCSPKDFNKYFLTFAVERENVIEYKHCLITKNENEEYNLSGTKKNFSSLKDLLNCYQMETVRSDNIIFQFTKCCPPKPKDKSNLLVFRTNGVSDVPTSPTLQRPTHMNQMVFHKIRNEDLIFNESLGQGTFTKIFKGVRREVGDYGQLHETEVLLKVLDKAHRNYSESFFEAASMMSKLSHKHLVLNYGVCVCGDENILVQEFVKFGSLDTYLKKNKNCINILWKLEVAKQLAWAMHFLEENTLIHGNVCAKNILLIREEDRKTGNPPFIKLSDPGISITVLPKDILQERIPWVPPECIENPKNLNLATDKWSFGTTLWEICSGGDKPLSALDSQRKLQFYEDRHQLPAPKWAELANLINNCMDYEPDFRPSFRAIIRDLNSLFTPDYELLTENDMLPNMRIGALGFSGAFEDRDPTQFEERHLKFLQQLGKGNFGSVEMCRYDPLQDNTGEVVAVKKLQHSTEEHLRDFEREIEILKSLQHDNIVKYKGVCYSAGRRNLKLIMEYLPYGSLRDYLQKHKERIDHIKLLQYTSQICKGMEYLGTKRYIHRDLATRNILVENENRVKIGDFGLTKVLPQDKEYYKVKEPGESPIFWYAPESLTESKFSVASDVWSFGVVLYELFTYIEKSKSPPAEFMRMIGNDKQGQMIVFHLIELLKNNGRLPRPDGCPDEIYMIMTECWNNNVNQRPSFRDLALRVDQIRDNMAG

For `O=C(Nc1ccc(F)cc1)Nc1ccc(Oc2ccnc(-c3ncc(C(F)(F)F)[nH]3)c2)cc1`, the concentration for half-maximal inhibition (IC50) with MDA-MB-231 was determined as 38.7 µM; in assay [1] it was 0.0949 µM; with BGC-823, 23.7 µM; in the assay on SMMC-7721, 36.2 µM.
For the compound `CNC(=O)c1cc(Oc2ccc(NC(=O)Nc3ccc(Cl)c(C(F)(F)F)c3)cc2)ccn1` [SORAFENIB], the IC50 in the assay on MDA-MB-231 was 7.18 µM; with BGC-823, 10.9 µM; in the assay with SMMC-7721 it was 6.23 µM.
As to `Cc1ccc(NC(=O)Nc2ccc(Oc3ccnc(-c4ncc(C(F)(F)F)[nH]4)c3)cc2Cl)cc1C(F)(F)F`, the 50% inhibitory concentration (IC50) with MDA-MB-231 was found to be 10.1 µM; in assay [1] it was 0.0467 µM; in the assay on BGC-823, 33.4 µM; in the assay with SMMC-7721, 8.38 µM.
Consider `O=C(Nc1ccc(Oc2ccnc(-c3ncc(C(F)(F)F)[nH]3)c2)cc1)Nc1cc(C(F)(F)F)ccc1Cl`, for which the IC50 with MDA-MB-231 stood at 7.83 µM; in assay [1], 0.0759 µM; with BGC-823, 18.4 µM; in the assay on SMMC-7721 it was 6.84 µM.
The like results for `O=C(Nc1ccc(Cl)c(Cl)c1)Nc1ccc(Oc2ccnc(-c3ncc(C(F)(F)F)[nH]3)c2)cc1Cl` were, in that order, 1.77 µM, 0.0165 µM, 12.7 µM and 2.49 µM.
With `COc1cc(NC(=O)Nc2ccc(Oc3ccnc(-c4ncc(C(F)(F)F)[nH]4)c3)cc2Cl)cc(OC)c1OC`, the 50% inhibitory concentration (IC50) in the assay on MDA-MB-231, in the assay on BGC-823 and in the assay with SMMC-7721 was > 100 µM throughout.
As to `O=C(Nc1cccc(C(F)(F)F)c1)Nc1ccc(Oc2ccnc(-c3ncc(C(F)(F)F)[nH]3)c2)cc1Cl`, the IC50 in the assay with MDA-MB-231 stood at 14.2 µM; in assay [1], 0.0648 µM; with BGC-823, 23.2 µM; with SMMC-7721 it was 9.72 µM.
With `O=C(Nc1ccc(Oc2ccnc(-c3ncc(C(F)(F)F)[nH]3)c2)cc1)Nc1ccc(Cl)c(C(F)(F)F)c1`, the inhibition turned out to be 4.9% in [2]; 0% in assay [3]; 20.4% in assay [4]; 36.8% in [5]; 0.4% in [6]; 2.2% in assay [7]. Moreover, the inhibition in [8] turned out to be 5.6%; in [9], 27.5%; in [10] it was 7.8%; in assay [11] it was 0%; in assay [12] it was 44.3%; in assay [13] it was 20.2%. Further, the inhibition in assay [14] worked out at 95.3%; in assay [15], 1.3%; in assay [16], 23.9%; in [17], 8.7%; in assay [18] it was 50.8%; in assay [19], 17.7%. The inhibition in assay [20] stood at 3.5%; in assay [21] it was 11.7%. For the same compound, the IC50 in the assay with MDA-MB-231 turned out to be 1.21 µM; in [1] it was 0.0106 µM; in the assay with BGC-823, 13.2 µM; with SMMC-7721, 1.38 µM.
For the compound `O=C(Nc1ccc(Cl)c(C(F)(F)F)c1)Nc1ccc(Oc2ccnc(-c3ncc(C(F)(F)F)[nH]3)c2)cc1Cl`, the IC50 in the assay with MDA-MB-231 is 3.77 µM; in [1], 0.0221 µM; with BGC-823 it was 11.1 µM; in the assay with SMMC-7721, 6.52 µM.
On the same counts, the results for `O=C(Nc1ccc(Oc2ccnc(-c3ncc(C(F)(F)F)[nH]3)c2)cc1Cl)Nc1cc(C(F)(F)F)ccc1Cl` are 7.03 µM, 0.0359 µM, 14.2 µM and 5.29 µM.
`O=C(Nc1ccc(Oc2ccnc(-c3ncc(C(F)(F)F)[nH]3)c2)cc1)Nc1ccc(Cl)c(Cl)c1`: the IC50 in the assay on MDA-MB-231 is 2.03 µM; in assay [1], 0.0131 µM; in the assay on BGC-823, 10.7 µM; in the assay on SMMC-7721, 3.06 µM.
On the same counts, the results for `Cc1cccc(Cl)c1NC(=O)Nc1ccc(Oc2ccnc(-c3ncc(C(F)(F)F)[nH]3)c2)cc1` are 76.6 µM, 0.12 µM, 84 µM and 57.9 µM.
The like results for `O=C(Nc1ccc(Oc2ccnc(-c3ncc(C(F)(F)F)[nH]3)c2)cc1)Nc1ccc(Br)cc1F` were, in that order, 25.4 µM, 0.0815 µM, 66.8 µM and 44.6 µM.
On the same counts, the results for `O=C(Nc1ccc(F)c(C(F)(F)F)c1)Nc1ccc(Oc2ccnc(-c3ncc(C(F)(F)F)[nH]3)c2)cc1Cl` are 8.21 µM, 0.0777 µM, 17.7 µM and 5.72 µM.
Consider `COc1ccc(NC(=O)Nc2ccc(Oc3ccnc(-c4ncc(C(F)(F)F)[nH]4)c3)cc2)cc1`, for which the IC50 in the assay on MDA-MB-231 was 95.4 µM; in the assay on BGC-823 it was > 100 µM; in the assay with SMMC-7721, > 100 µM.
Regarding `O=C(Nc1ccc(Oc2ccnc(-c3ncc(C(F)(F)F)[nH]3)c2)cc1)Nc1cccc(C(F)(F)F)c1`, the IC50 in the assay with MDA-MB-231 came out at 10.7 µM; in assay [1] it was 0.0878 µM; with BGC-823, 26.2 µM; with SMMC-7721, 11.7 µM.
On the same counts, the results for `Cc1cc(NC(=O)Nc2ccc(Oc3ccnc(-c4ncc(C(F)(F)F)[nH]4)c3)cc2)no1` are 44.8 µM, 0.148 µM, 97.7 µM and 87.7 µM.
As to `O=C(Nc1ccc(Oc2ccnc(-c3ncc(C(F)(F)F)[nH]3)c2)cc1)Nc1ccc2c(c1)OCO2`, the IC50 in the assay with MDA-MB-231 is 63.2 µM; in the assay with BGC-823, > 100 µM; with SMMC-7721 it was 92.4 µM.
For the compound `O=C(Nc1ccc(Oc2ccnc(-c3ncc(C(F)(F)F)[nH]3)c2)cc1)Nc1ccc(F)c(Cl)c1`, the IC50 was determined as 11.3 µM in the assay on MDA-MB-231, 0.0692 µM in [1], 15.7 µM in the assay on BGC-823 and 9.69 µM in the assay with SMMC-7721.
